# Results from ChEMBL document CHEMBL4118202, “Chiral analogues of (+)-cyclazosin as potent α1B-adrenoceptor selective antagonist” (Bioorg Med Chem, 2018).
# Assays:
# [1] = target: T1, Alpha-1A adrenergic receptor (Rattus norvegicus) (UniProt P43140); experiment: Antagonist activity at alpha1A adrenergic receptor in Wistar rat prostatic rat vas deferens assessed as inhibition of noradrenaline-induced contraction preincubated for 30 mins followed by noradrenaline addition measured after 45 mins in presence of cocaine hydrochloride; format: functional
# T1 sequence (whole entry): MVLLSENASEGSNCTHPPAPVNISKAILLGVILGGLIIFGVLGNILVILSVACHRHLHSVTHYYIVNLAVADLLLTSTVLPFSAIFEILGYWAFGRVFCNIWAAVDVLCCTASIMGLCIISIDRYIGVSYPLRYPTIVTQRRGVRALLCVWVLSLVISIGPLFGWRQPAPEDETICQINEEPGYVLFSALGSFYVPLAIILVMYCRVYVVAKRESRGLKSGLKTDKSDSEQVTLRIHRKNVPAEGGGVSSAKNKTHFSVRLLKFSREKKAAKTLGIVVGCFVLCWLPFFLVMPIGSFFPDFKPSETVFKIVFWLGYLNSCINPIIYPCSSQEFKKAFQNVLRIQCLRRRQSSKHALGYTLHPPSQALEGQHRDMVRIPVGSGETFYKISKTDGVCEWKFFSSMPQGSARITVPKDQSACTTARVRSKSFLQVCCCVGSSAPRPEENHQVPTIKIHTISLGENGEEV
# Method in brief: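 Prostatic rat vas deferens, 2 cm portions, held at 0.35 g in Tyrode (pH 7.4, 37 °C, 95% O2/5% CO2). Cocaine 10 μM added 20 min before the agonist. Tissue equilibrated 45 min and primed twice with 10 μM noradrenaline. Isotonic cumulative noradrenaline curves were run before and after 30 min antagonist. pA2 came from Schild plots (≥3 concentrations); otherwise pKB (van Rossum). n ≥ 4.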
# [2] = target: T2, Alpha-1D adrenergic receptor (Rattus norvegicus, UniProt P23944); experiment: Antagonist activity at alpha1D adrenergic receptor in Wistar rat thoracic aorta assessed as inhibition of noradrenaline-induced contraction measured after 30 mins in presence of cocaine hydrochloride and beta-adrenoceptor blocker propranolol hydrochloride; format: functional; conditions: read-out: pA2 (converted)
# T2 sequence (P23944 whole entry): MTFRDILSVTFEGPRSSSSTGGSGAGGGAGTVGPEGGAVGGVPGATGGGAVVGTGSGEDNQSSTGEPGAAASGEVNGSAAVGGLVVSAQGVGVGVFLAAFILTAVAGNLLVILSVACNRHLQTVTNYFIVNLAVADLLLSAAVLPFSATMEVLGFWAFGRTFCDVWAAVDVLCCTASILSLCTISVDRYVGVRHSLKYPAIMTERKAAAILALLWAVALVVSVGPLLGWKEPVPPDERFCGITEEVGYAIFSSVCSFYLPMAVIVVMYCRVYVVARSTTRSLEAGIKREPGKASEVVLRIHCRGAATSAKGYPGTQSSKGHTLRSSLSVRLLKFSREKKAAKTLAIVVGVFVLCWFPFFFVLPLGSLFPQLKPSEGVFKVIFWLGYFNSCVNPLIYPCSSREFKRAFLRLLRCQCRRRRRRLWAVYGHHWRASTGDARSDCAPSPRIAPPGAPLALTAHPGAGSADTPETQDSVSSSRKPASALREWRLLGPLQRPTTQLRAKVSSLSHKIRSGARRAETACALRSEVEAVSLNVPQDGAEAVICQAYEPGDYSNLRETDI
# Method in brief: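 Helical thoracic aorta strips, endothelium removed (checked by loss of acetylcholine relaxation), in Krebs at 1 g, equilibrated ≥2 h. Isometric cumulative noradrenaline curves at 1 h intervals; the second served as control, the third followed 30 min antagonist.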
# [3] = target: T3, Alpha-1B adrenergic receptor (Homo sapiens, UniProt P35368); experiment: Displacement of [3H]prazosin from human alpha1B adrenergic receptor expressed in CHO cell membranes after 30 mins by rapid filtration method
# T3 sequence (P35368 whole entry): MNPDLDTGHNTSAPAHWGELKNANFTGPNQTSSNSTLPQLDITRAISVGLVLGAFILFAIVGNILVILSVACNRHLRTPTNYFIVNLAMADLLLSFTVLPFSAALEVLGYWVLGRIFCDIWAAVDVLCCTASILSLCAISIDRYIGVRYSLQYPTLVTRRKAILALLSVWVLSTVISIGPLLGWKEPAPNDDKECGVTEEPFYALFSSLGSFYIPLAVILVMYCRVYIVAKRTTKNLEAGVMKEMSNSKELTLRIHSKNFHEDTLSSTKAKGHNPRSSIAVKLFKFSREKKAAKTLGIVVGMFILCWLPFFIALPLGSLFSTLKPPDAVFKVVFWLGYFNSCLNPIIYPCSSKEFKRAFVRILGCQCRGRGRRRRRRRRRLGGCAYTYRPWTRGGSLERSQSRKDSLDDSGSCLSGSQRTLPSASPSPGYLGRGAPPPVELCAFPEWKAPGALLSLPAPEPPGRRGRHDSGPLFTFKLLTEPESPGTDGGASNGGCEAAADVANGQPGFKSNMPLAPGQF
# Method in brief: (§1)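 Membranes (30 μg protein) from CHO cells stably transfected with the human α1a, α1b or α1d receptor. Incubated 30 min at 25 °C in 50 mM Tris-HCl pH 7.4 with 0.1–0.4 nM [3H]prazosin and competitor 1 pM–10 μM. Nonspecific binding defined by 10 μM phentolamine. Stopped by rapid filtration through PEI-treated filters. IC50 converted to Ki by Cheng-Prusoff; pKi from 2–3 experiments in triplicate.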
# [4] = target: T4, Alpha-1D adrenergic receptor (Homo sapiens, UniProt P25100); experiment: Displacement of [3H]prazosin from human alpha1D adrenergic receptor expressed in CHO cell membranes after 30 mins by rapid filtration method; method in brief: as §1
# T4 sequence (P25100 whole entry): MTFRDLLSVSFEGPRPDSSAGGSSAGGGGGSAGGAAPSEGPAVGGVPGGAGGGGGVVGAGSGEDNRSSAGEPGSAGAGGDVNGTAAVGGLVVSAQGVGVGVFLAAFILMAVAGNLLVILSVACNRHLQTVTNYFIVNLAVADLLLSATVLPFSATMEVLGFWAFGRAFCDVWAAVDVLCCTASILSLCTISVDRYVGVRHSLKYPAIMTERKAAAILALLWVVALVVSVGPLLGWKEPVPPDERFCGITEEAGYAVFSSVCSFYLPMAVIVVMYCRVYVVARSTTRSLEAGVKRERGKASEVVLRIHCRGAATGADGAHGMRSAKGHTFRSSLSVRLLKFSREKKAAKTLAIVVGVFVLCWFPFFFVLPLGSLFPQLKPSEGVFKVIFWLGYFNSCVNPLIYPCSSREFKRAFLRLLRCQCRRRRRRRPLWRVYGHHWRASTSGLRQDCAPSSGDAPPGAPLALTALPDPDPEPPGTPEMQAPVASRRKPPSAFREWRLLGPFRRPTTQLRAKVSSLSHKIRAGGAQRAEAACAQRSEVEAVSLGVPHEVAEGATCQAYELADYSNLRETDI
SMILES,pKb [1],Kb [2],Ki [3],Ki [4]
CCCCCC(=O)N1CCN(c2nc(N)c3cc(OC)c(OC)cc3n2)[C@@H]2CCCC[C@@H]21,7.06,155 nM,0.912 nM,3.72 nM
COc1cc2nc(N3CCN(C(C)=O)[C@H]4CCCC[C@H]43)nc(N)c2cc1OC,,1700 nM,9.12 nM,105 nM
COc1cc2nc(N3CCN(C(=O)OCc4ccccc4)[C@H]4CCCC[C@H]43)nc(N)c2cc1OC,,240 nM,0.38 nM,3.98 nM
CCCN(CCC)c1nc(N2CCN(C(=O)c3ccco3)[C@H]3CCCC[C@H]32)nc2cc(OC)c(OC)cc12,5.89,,0.302 nM,5.13 nM
COc1cc2nc(N3CCN(C(=O)Cc4ccc5ccccc5c4)[C@H]4CCCC[C@H]43)nc(N)c2cc1OC,6.56,135 nM,1.17 nM,2.24 nM
COc1cc2nc(N3CCN(C(=O)C(C)(C)C)[C@H]4CCCC[C@H]43)nc(N)c2cc1OC,7.17,141 nM,0.776 nM,6.17 nM
COc1cc2nc(N3CCN(C(C)=O)[C@@H]4CCCC[C@@H]43)nc(N)c2cc1OC,,2.19 nM,0.741 nM,0.151 nM

# Stronger by Ki [3], values ahead:
pKb [1],Kb [2],Ki [3],Ki [4],SMILES
,0.525 nM,0.191 nM,0.0398 nM,COc1cc2nc(N3CCN(C(=O)OCc4ccccc4)[C@@H]4CCCC[C@@H]43)nc(N)c2cc1OC
7.02,58.9 nM,0.129 nM,0.0631 nM,CCCN(CCC)c1nc(N2CCN(C(=O)c3ccco3)[C@@H]3CCCC[C@@H]32)nc2cc(OC)c(OC)cc12
,58.9 nM,0.151 nM,0.389 nM,COc1cc2nc(N3CCN(C(=O)COc4c(OC)cccc4C(C)C)[C@H]4CCCC[C@H]43)nc(N)c2cc1OC
